Consider 36 sequences from the EternaBench riboswitch data.

What is called apparent Kd is a dissociation constant that holds for the conditions of the assay.

This series deals with MS2 coat protein. Kind of series: apparent Kd, MS2 coat protein; higher = weaker binding; RNA-MaP array; FMN 200 µM where present. The gist of the method:
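Stalled E. coli RNA polymerase produced the designs on Illumina sequencing-chip clusters. SNAP-549-labelled MS2 coat protein was added from 0.7 or 1.5 nM, doubling to 3 µM, without and then with constant ligand, in 100 mM Tris-HCl pH 7.5, 80 mM KCl, 4 mM MgCl2, BSA, DTT, yeast tRNA and Tween-20. The apparent Kd is the median of filtered per-cluster fits of green signal normalised to red-channel RNA signal and control-cluster median Fmax.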

The mark [1] stands for this setting: designed as: OFF switch for flavin mononucleotide, no ligand.
[2] abbreviates: ligand present: flavin mononucleotide, designed as: OFF switch for flavin mononucleotide.
The mark [3] stands for this setting: designed as: ON switch for flavin mononucleotide, no ligand.
[4] abbreviates: ligand present: flavin mononucleotide, designed as: ON switch for flavin mononucleotide.

“AUUGUAUGGGAAGGAUAUAGAAUAUUAUUUUAACAUGAGGAUCACCCAUGUAACCUUAUGUGUAGCUAGAAGGUCCGUUUGUUA”: the “apparent Kd” value is, setting by setting: under setting [1], 308 nM; under setting [2], 409 nM.
For “CCGAGGCGAGGAUAUACAUGAGGAUCACCCAUGUCUGACCGACGCGCGCCAGGCAUAUGUAGAAGGCGCCGGAA” the same measures were 31.5 nM and 138 nM.
For “AAAAAAAAAAGACAGGAUAUCCAAAAAAAAACAUGAGGAUCACCCAUGUAAAAAAAAAAAAAGUGGGAGAAGGGUCAAAAAAAAAA”, the “apparent Kd” value reads like this: under setting [3], 57.7 nM; under setting [4], 23.2 nM.
Consider “GGAUACAUCGGAGGAUAUCAUGUAAAUACAUGAGGAUCACCCAUGUCGAUGGAGACAUCGGAGAUUGAGAAGGCCGAUGUACCG”, for which the “apparent Kd” value is, setting by setting: under setting [3], 164 nM; under setting [4], 8.95 nM.
Consider “AAAGAGCGAGGAUAUACGUAUCGGUGCGGCCCGCCGAUGUGACAUGAGGAUCACCCAUGUAGAAGGCGCAGAAA”, for which the “apparent Kd” value was determined as 26.2 nM under setting [1] and 33 nM under setting [2].
The corresponding values for “GAGCGAAAGCUCAAUGUCGAUAGCAGAAGGACAUGAAAACGUGAAAACACAUGAGGAUCACCCAUGUAGGAUAUGCUAUCGACU” are 57.1 nM and 745 nM.
On to “CGUAUAUGGGAGAAGGCAUGUUCCAAAGGGCCAUGAGGAUAUCCUAAGUGUACGCUUUGCGACAUGAGGAUCACCCAUGUAGCA”, for which the “apparent Kd” value by setting is: under setting [3], 8.95 nM; under setting [4], 6.34 nM.
In the case of “AGACUGCGUAGAAUUAGCAGCUGACAGGAUAUGACAUGAGGAUCACCCAUGUGAACUACAAAGGAUCAGAAGGGUCACGACACA”, the “apparent Kd” value is, setting by setting: under setting [1], 18.6 nM; under setting [2], 30.3 nM.
As to “AGCAUGUUUACAUGAGGAUCACCCAUGUUUAUUUAGGAUUUCAGAAGGUACAAUUUGUGUUAGAGUAAGGAUAUGAUAUAUGCG”, the “apparent Kd” value was found to be 12 nM under setting [3] and 8.48 nM under setting [4].
In the case of “AAUUUAAUACAUGAGGAUCACCCAUGUAAAUUAAUUAAGAUCUAGGAUAUCAGCUCGAUUAGAGCUGAGAAGGAGAUCACAUGU”, the “apparent Kd” value runs as follows: under setting [3], 16.6 nM; under setting [4], 13.2 nM.
The corresponding values for “UUAAUGAUGUAAGGAUAUACAUGAGGAUUUCUCGUAGAAGGUACAAGACAUGAGGAUCACCCAUGUGUCGCUCCGUAGAGCGUA” are 288 nM and 302 nM.
For “GCACUUGCGUAGAAGGUACUAUAUAAUACACUGUAAGGAUAUACAUACAUGAGGAUCACCCAUGUAAAUGGAAUUUGCAAGUGC”, the “apparent Kd” value by setting is: under setting [3], 6.62 nM; under setting [4], 6.49 nM.
For “UAAAUGUGAGGAUAUCAGGUGUGCUAGCAUACUGGUACAUCUGAGAAGGCACAUGAGGAUCACCCAUGUUCCUU”, the “apparent Kd” value reads like this: under setting [1], 16.8 nM; under setting [2], 52.4 nM.
As to “GGCGUUCGCACAGGAUAUGCAUUAGACAUGAGGAUCACCCAUGUAGGCUAAGCAGAAGGGUGGGUGUGUCUAAGGAAAUUCUUC”, the “apparent Kd” value under setting [3] was determined as 172 nM and the “apparent Kd” value under setting [4] turned out to be 42.4 nM.
Take “CCGGAAACGGGUAGCCUGACAUGAGGAUCACCCAUGUAAUCCGAGGAUAUGGAUCCUAAUUGGAUCCAGAAGGUGGCAGGCUAC”: the “apparent Kd” value by setting is: under setting [3], 463 nM; under setting [4], 127 nM.
For “UGUUAGUAGACAGGAUAUUGAAUGUUAAGUAUUAACAUGAGGAUCACCCAUGUAUUUGAUUGGUACAAGAAGGGUCAUGUUUGU” the same measures were 265 nM and 606 nM.
Regarding “UGACUGAUAUAGAAGGGUAUGUGGGAAUUACAUGAGGAUCACCCAUGUUUUAUAGGAUAUGUAUAUAGUUUUUAAUCAAGUUUA”, the “apparent Kd” value is 48.2 nM under setting [1] and 36.8 nM under setting [2].
For “AUAUUGUGAGGAUAUGAACUUAGUAUCGAAAGAUACUAACUUCAGAAGGCACAUGAGGAUCACCCAUGUUUCUC” the same measures were 72.3 nM and 689 nM.
For the sequence “UAUGGUAAAGUCAGGAUAUACGUACAUCAUUCUAGGUAGAAGGGACAUGAGGAUCACCCAUGUAUGGUAGUGUU”, the “apparent Kd” value turned out to be 62.2 nM under setting [1] and 67.6 nM under setting [2].
The corresponding values for “UUAGCAACAUGAGGAUCACCCAUGUAGGAUAUCGCUAUUGUAAUCAUGAAACAUGAUUACAAUAGCGAGAAGGACAUAUGCUGG” are 22.4 nM and 19.5 nM.
As for “CCGAAUGUCACAGGAUAUGGUCCGGGCACGGGACCAGAAGGGUGAUCUCACAUGAGGAUCACCCAUGUGCAGGCGUUAGGCUGC”, the “apparent Kd” value under setting [3] was determined as 18.6 nM and the “apparent Kd” value under setting [4] worked out at 86 nM.
Regarding “UCGGCGCGAGGAUAUGCGGUUGCUUGGUAGGGUCGUGGCGUACAUGAGGAUCACCCAUGUAGAAGGCGCGCCGC”, the “apparent Kd” value under setting [1] was 19.6 nM and the “apparent Kd” value under setting [2] was 25.9 nM.
For the sequence “GUGCGGUGAGGAUAUACGUAGGUACAGAUCUGUGUGUUCCUACAUGAGGAUCACCCAUGUAGAAGGCAUGGCAC”, the “apparent Kd” value under setting [1] stood at 49.6 nM and the “apparent Kd” value under setting [2] amounted to 136 nM.
The corresponding values for “UGCUGUGUCAGAGGAUAUACUCUAAUAAUCCAUUGCAAAUAGCGAUGGACAUGAGGAUCACCCAUGUAGAAGGCUGGCACAGCA” are 70.2 nM and 152 nM.
Turning to “GAGACGUCAGGAUAUCUGAUGUCUAACUUCGGUUAGACAUCAGAGAAGGGACAUGAGGAUCACCCAUGUCUCAG”, the “apparent Kd” value came out at 15.9 nM under setting [1] and 13.9 nM under setting [2].
In the case of “GUUAUGCAGCAGGAUAUCCAUCCGCGGUAUGAUGGAGAAGGGCUGACAUGAGGAUCACCCAUGUGCGUCCUAGG”, the “apparent Kd” value reads like this: under setting [1], 40.3 nM; under setting [2], 97.1 nM.
For “CCGGAAAUGUAGGAUAUAGGAGUCGAUAGACACCUAGAAGGGCAUACAUGAGGAUCACCCAUGUGUCCUACCGG” the same measures were 13.7 nM and 15.8 nM.
For the sequence “GGUGGGUUGCUGCCGGCACAUGAGGAUCACCCAUGUUUUGGGAAGGAUAUGGUACCUUUUUGGUGCCAGAAGGUCCCGUUGGUG”, the “apparent Kd” value was 733 nM under setting [3] and 1000 nM under setting [4].
Consider “CUCCGUGGCGAGAAGGGCGGGAUUUUAGGUUCUGUAGGAUAUCGAAACAUGAGGAUCACCCAUGUAUUGAUCGGGUGCAGUGUG”, for which the “apparent Kd” value is, setting by setting: under setting [1], 22 nM; under setting [2], 23.2 nM.
Consider “UCGACCAGCGCCAGUCGAACAUGAGGAUCACCCAUGUACUCCAGAAGGCCGCCCAAGUACGGAGUGGAGGAUAUGGAAGUUCUC”, for which the “apparent Kd” value is 47.3 nM under setting [3] and 26.3 nM under setting [4].
With “CCGGAAACGGGUAGCUGUACAUGAGGAUCACCCAUGUGAUCAUAGGAUAUGGAUCCUAAUUGGAUCCAGAAGGAUGUCAGCUAC”, the “apparent Kd” value under setting [3] was 163 nM and the “apparent Kd” value under setting [4] amounted to 580 nM.
For the sequence “UGUGCGUUGAUCUUCGAUCGGUGUACAUGAGGAUCACCCAUGUAGGAUAUUCUAAGACGCAGAUAGGAGAAGGACAUUGGUUUU”, the “apparent Kd” value was 22.9 nM under setting [1] and 64.1 nM under setting [2].
The corresponding values for “GAAUAGAAAGAUUAAUAUGAUUACAUGAGGAUCACCCAUGUAUAGGAUAUCGACGUCAAUGACGUCGAGAAGGAUACAUAAUAA” are 14.5 nM and 26.1 nM.
With “UUCUUGGCAGGAUAUGCUUUUUUAGACAUGAGGAUCACCCAUGUGAUGAUUAUUGGUUUUGCAGAAGGGCCUUAAU”, the “apparent Kd” value under setting [1] was found to be 53.6 nM and the “apparent Kd” value under setting [2] worked out at 87.5 nM.
The corresponding values for “GGUGCGUAUGUGAGGAUAUGCUGGUCCUUGGCUCGGCAGAAGGCACAUGAGGAUCACCCAUGUGGUGUCGUUCC” are 52.5 nM and 222 nM.
For the sequence “AGUGCCCGAGCAGGAUAUCAAUGGUGGUCUGUACGCUGUAAAUUCAACAUGAGGAUCACCCAUGUUGAGAAGGGUUACGGCGCA”, the “apparent Kd” value under setting [1] turned out to be 8.86 nM and the “apparent Kd” value under setting [2] amounted to 23.9 nM.
